Measured values as given in PubChem BioAssay AID540295 (The Scripps Research Institute Molecular Screening Center, 2011).
The whole screen tested about 360,000 compounds, of which about 1,700 (0.47%) were called active.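 Rule for the calls: active = inhibition above its plate's cutoff, the mean of tested wells on that plate plus 3 SD (cut at about 29% in these data); inactive = the rest.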 This excerpt belongs to a sample that is enriched for actives.

molecular target: Melanocortin receptor 4 (Homo sapiens) (UniProt P32245); assay: MC4R antagonists of cAMP signaling, primary screen, cell-based, TR-FRET, antagonist arm of biased-ligand search (AID 540295); conditions: MC4R-expressing cells, MTII-stimulated cAMP, LANCE TR-FRET; at 6.5 µM; hits give high values;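 note: 0% = Melanotan II alone and 100% = Melanotan II plus saturating MCL0020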
Sequence (P32245 whole entry, looked up): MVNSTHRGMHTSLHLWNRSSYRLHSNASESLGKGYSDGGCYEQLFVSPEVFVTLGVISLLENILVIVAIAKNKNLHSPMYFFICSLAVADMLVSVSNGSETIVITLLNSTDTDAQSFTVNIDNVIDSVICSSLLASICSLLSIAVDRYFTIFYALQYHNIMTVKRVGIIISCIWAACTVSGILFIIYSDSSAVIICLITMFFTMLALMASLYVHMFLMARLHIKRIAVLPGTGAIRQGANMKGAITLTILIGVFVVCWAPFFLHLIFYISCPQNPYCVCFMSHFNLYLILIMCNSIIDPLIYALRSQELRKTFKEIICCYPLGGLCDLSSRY
Outline: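 Assay system: human MC4R-expressing U2OS cells; reagent: Melanotan II stimulation of cells; dosing: 6.5 µM single dose; timing: compound 30 min, challenge 1 h, detection 1 h; signal: TR-FRET cAMP assay; replicates: one well per compound, no replicates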

SMILES | inhibition
CCCS(=O)(=O)NC(=O)C1(C)CCCN(C(=O)c2cc(C)on2)C1 (centres undefined) | 10.6% (inactive)
O=C(CN1C(=O)NC2(CCCC2)C1=O)Nc1cc(C(F)(F)F)ccc1N1CCOCC1 | 2.08% (inactive)
CCOC(=O)C1=CN(Cc2ccc(Br)cc2)S(=O)(=O)NC1C (centres undefined) | 1.79% (inactive)
Cc1ccc(NS(=O)(=O)c2ccc(C)c(NC(=O)COc3ccc4ccccc4c3)c2)c(C)c1 | 31.4% (active)
O=NN(CCCl)C(=O)NCCc1cccc[n+]1[O-] | 7.72% (inactive)
CCOc1ccc(Nc2nc(Cl)nc(N3CCN(c4ccc(OC)cc4)CC3)n2)cc1 | 29.1% (active)
O=C(NCCc1c[nH]c2ccccc12)c1cccc(Br)c1 | 31.5% (active)
COc1ccc(N)cc1NC(=O)CN1CCOCC1 | -2.41% (inactive)
O=C1/C(=C\c2ccc([N+](=O)[O-])cc2)CS(=O)(=O)C/C1=C/c1ccc([N+](=O)[O-])cc1 | 34.6% (active)
O=C(Nc1nnc(Cc2ccc(Cl)cc2)s1)c1ccncc1 | 11.2% (inactive)
COc1ccc2c(c1)C(=O)Nc1cc(Cl)ccc1N2 | -3.19% (inactive)
Cc1ccc(C)c(N2CCN(C(=O)CCc3nc(-c4cccc(C(F)(F)F)c4)no3)CC2)c1 | -2.59% (inactive)
COC(=O)c1ccc(COC(=O)c2cnc(Cl)c(Cl)c2)cc1 | 21.5% (inactive)
O=C(CCNC(=O)c1ccc([N+](=O)[O-])cc1)Nc1ccccc1N1CCOCC1 | 17.3% (inactive)
CCOC(=O)C1CCN(Cc2nnc(-c3cccc(Br)c3)o2)CC1 | 7.07% (inactive)
O=C(CCc1nnc(Cc2ccc3c(c2)OCO3)o1)NCCc1ccccc1Cl | 2.77% (inactive)
O=C(CSc1c2c(nc3ccc(Cl)cc13)CCCC2)NCc1ccco1 | 11.1% (inactive)
CCO[C@H]1OC(C(=O)Nc2ccccc2)=C[C@@H](C2CC2)[C@@H]1CCCO | 8.5% (inactive)
CCC1(C)Cc2c(sc3[nH]c(=S)n(Cc4ccccc4)c(=O)c23)CO1 (centres undefined) | 3.15% (inactive)
COC(=O)[C@H](Cc1ccccc1)NC(=O)[C@@H]1C[C@H]1[C@@H](NC(=O)OCc1ccccc1)c1ccccc1 | 29.7% (active)
COC(=O)c1sc(NC(=O)COC(=O)C2CCC2)c(C(=O)OC)c1C | 3.01% (inactive)
COc1ccc(OC)c(S(=O)(=O)n2c([N+](=O)[O-])cnc2C)c1 | 0.16% (inactive)
O=C1NC[C@@H](c2ccccc2)OC(=O)[C@H](Cc2ccc(F)cc2)CC/C=C/C[C@H]1CC(=O)N(CCO)Cc1ccccc1 | 7.53% (inactive)
O=C(O)CN1C(=O)CC(Cc2ccccc2)C1=O (centres undefined) | -3.51% (inactive)
CCOC(=O)c1c(NC(=O)CCl)sc(C(=O)N(CC)CC)c1C | 32.6% (active)

SMILES | inhibition
O=C(COC(=O)c1cnc(Cl)c(Cl)c1)NCc1ccco1 | 10.1% (inactive)
O=C1CCC([N+](=O)[O-])C(c2ccccc2Br)N1 (centres undefined) | 25.1% (inactive)
Cc1ccc(C)c(S(=O)(=O)N2CCCOC2CNC(=O)C(=O)NC2CCCCC2)c1 (centres undefined) | 4.1% (inactive)
CCOc1ccccc1Oc1cn[nH]c1-c1ccc(OC)cc1O | 2.19% (inactive)
Cc1ccc(S(=O)(=O)CCC(=O)OCC(=O)N(C)C2CCS(=O)(=O)C2)cc1 (centres undefined) | 0.56% (inactive)
CS/C(=C\C(=O)c1ccco1)Nc1ccccc1Cl | 12.1% (inactive)
COC(=O)c1ccc(CSc2ccc(S(=O)(=O)N3CCCCC3)cn2)cc1 | 0.99% (inactive)
CCOC(=O)c1c(C)oc2cc(Sc3ccccc3)c(O)c(O)c12 | 6.42% (inactive)
Cc1cc(C(=O)N2CCN(c3ccccn3)CC2)c(C)o1 | -0.72% (inactive)
CC[C@@H]1Cc2cc(O)ccc2C2=C1c1ccc(O)cc1C[C@H]2CC | 10.4% (inactive)
CC(=O)Nc1ccc(C=Cc2ccc([N+](=O)[O-])cc2)cc1 | 1.16% (inactive)
CCn1c2ccccc2c2cc(NC(=O)C/C(C)=N/NC(=O)c3ccccc3N)ccc21 | 28.8% (active)
Cn1c(=O)[nH]c(=O)c2c1nc(CN1CCN(c3ccccc3F)CC1)n2CCc1ccccc1 | 4.45% (inactive)
Cc1ccccc1SCC(=O)OCC(=O)N1CC(=O)Nc2ccccc21 | 0.86% (inactive)
CC(CC(=O)C1C(C)C=CCC1(C)C)NNC(N)=O (centres undefined) | 0.06% (inactive)
Cn1ccs/c1=N\S(=O)(=O)c1ccc(C(C)(C)C)cc1 | 8.67% (inactive)
CC(CCc1ccccc1)NC(=O)c1cnc(Cl)c(Cl)c1 (centres undefined) | 9.38% (inactive)
CCOC(=O)c1c(-c2ccccc2)oc2cc(Br)c(O)c(C=O)c12 | 93% (active)
Cc1cc(-n2cnc(-c3cn(C)nc3C)n2)no1 | 3.28% (inactive)
Cc1cccc(-c2nc3c(c(SCC(=O)N4CCOCC4)n2)CCCC3)c1 | 3.91% (inactive)
COc1ccc2oc(=O)cc(CN3CCOCC3)c2c1 | 5.75% (inactive)
O=C(CSc1nc(Nc2ccccc2)nc(N2CCOCC2)n1)Nc1cc(Cl)ccc1O | -4.1% (inactive)
Cc1ccc(NC(=O)C(C)OC(=O)Cc2c[nH]c3ccccc23)cc1S(=O)(=O)N1CCOCC1 (centres undefined) | 28.7% (active)
C=C(C)Cn1c(N2CCCC2)nc2c1c(=O)[nH]c(=O)n2C | -7.2% (inactive)
